Calls of active or inactive are those of the source. No cut-off for these calls is given here.
Experiments:
[1] = target: T1, Adenosine kinase (Homo sapiens, UniProt P55263); experiment: Drug metabolism in human HCT116 cells assessed as ADK-mediated compound phosphorylation level per 5x10^5 cells at 1 umol/L after 1 hr by UPLC-MS/MS analysis; format: ADME, cell-based; settings: 1 µM
Procedure, shortened: (§1)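 BJ (normal) and HCT116 (malignant) cells exposed to nucleoside at 1 or 10 μmol/L for 1 or 3 h. Intracellular nucleoside and its monophosphate quantified against synthetic monophosphate standards. Values given as pmol per 5 × 10^5 cells.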

[2] = target: T1, Adenosine kinase; experiment: Drug metabolism in human HCT116 cells assessed as ADK-mediated compound phosphorylation level per 5x10^5 cells at 10 umol/L after 3 hrs by UPLC-MS/MS analysis; format: ADME, cell-based; settings: 10 µM; procedure, shortened: as §1
[3] = target: T1, Adenosine kinase; experiment: Drug metabolism in human BJ cells assessed as ADK-mediated compound phosphorylation level per 5x10^5 cells at 10 umol/L after 3 hrs by UPLC-MS/MS analysis; format: ADME, cell-based; settings: 10 µM; procedure, shortened: as §1
[4] = target: T1, Adenosine kinase; experiment: Drug metabolism in human BJ cells assessed as ADK-mediated compound phosphorylation level per 5x10^5 cells at 1 umol/L after 3 hrs by UPLC-MS/MS analysis; format: ADME, cell-based; settings: 1 µM; procedure, shortened: as §1
[5] = target: T1, Adenosine kinase; experiment: Drug metabolism in human BJ cells assessed as ADK-mediated compound phosphorylation level per 5x10^5 cells at 1 umol/L after 1 hr by UPLC-MS/MS analysis; format: ADME, cell-based; settings: 1 µM; procedure, shortened: as §1
[6] = target: T1, Adenosine kinase; experiment: Drug metabolism in human HCT116 cells assessed as ADK-mediated compound phosphorylation level per 5x10^5 cells at 1 umol/L after 3 hrs by UPLC-MS/MS analysis; format: ADME, cell-based; settings: 1 µM; procedure, shortened: as §1
[7] = target: T1, Adenosine kinase; experiment: Drug metabolism in human BJ cells assessed as ADK-mediated compound phosphorylation level per 5x10^5 cells at 10 umol/L after 1 hr by UPLC-MS/MS analysis; format: ADME, cell-based; settings: 10 µM; procedure, shortened: as §1
[8] = target: T1, Adenosine kinase; experiment: Drug metabolism in human HCT116 cells assessed as ADK-mediated compound phosphorylation level per 5x10^5 cells at 10 umol/L after 1 hr by UPLC-MS/MS analysis; format: ADME, cell-based; settings: 10 µM; procedure, shortened: as §1
[9] = test system: DNA; experiment: Induction of DNA damage in human U2OS cells transfected with 53BP1-GFP fusion gene assessed as increase in number of foci per nucleus measured at 1 hr intervals for 11 hrs by fluorescence-based assay; format: functional, cell-based
Procedure, shortened: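 U2OS osteosarcoma reporter line stably expressing 53BP1-GFP treated up to 11 h, with etoposide as the double-strand-break reference. 53BP1 foci in nuclei imaged by confocal microscopy (40× objective).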

T1 sequence (P55263 whole entry): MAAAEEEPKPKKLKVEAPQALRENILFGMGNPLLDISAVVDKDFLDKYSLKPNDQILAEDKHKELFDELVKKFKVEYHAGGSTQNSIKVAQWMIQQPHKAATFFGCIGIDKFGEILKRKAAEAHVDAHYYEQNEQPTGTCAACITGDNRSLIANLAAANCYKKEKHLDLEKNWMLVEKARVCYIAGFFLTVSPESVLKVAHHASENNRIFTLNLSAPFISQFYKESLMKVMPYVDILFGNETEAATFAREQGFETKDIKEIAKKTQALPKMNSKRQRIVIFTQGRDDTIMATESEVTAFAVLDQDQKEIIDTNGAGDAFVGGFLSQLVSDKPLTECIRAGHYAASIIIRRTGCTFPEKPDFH

Drug metabolism [1] | Drug metabolism [2] | Drug metabolism [3] | Drug metabolism [4] | Drug metabolism [5] | Drug metabolism [6] | Drug metabolism [7] | Drug metabolism [8] | SMILES | Activity [9]
511.81 pmol | 12533.33 pmol | 4920.41 pmol | 241.05 pmol | 223.51 pmol | 1167.4 pmol | 4488.64 pmol | 9531.67 pmol | Cc1ncnc2c1c1occc1n2[C@@H]1O[C@H](COP(=O)([O-])O)[C@@H](O)[C@H]1O.[Na+] | 
 |  |  |  |  |  |  |  | COc1cc([C@@H]2c3cc4c(cc3[C@@H](O[C@@H]3O[C@@H]5CO[C@@H](C)O[C@H]5[C@H](O)[C@H]3O)[C@H]3COC(=O)[C@H]23)OCO4)cc(OC)c1O | Active
466.96 pmol | 12049.83 pmol | 5041.67 pmol | 332.63 pmol | 220.92 pmol | 1079.19 pmol | 1531.57 pmol | 8868.83 pmol | Cc1ncnc2c1c1c(ccn1C)n2[C@@H]1O[C@H](COP(=O)([O-])O)[C@@H](O)[C@H]1O.[Na+] | 
